Experimental findings from ChEMBL document CHEMBL1157017, “Synthesis and pharmacological evaluation of new 5-(cyclo)alkyl-5-phenyl- and 5-spiroimidazolidine-2,4-dione derivatives. Novel 5-HT1A receptor agonist with potential antidepressant and anxiolytic activity” (Eur J Med Chem, 2010) are described below.

SMILES strings stand for the structures. Active and inactive are the calls of the source. The rule behind the calls is not given here.

For orientation: Ki means the dissociation constant of the complex between target and ligand, obtained from inhibition or displacement.

Test [1] addresses T1, 5-hydroxytryptamine receptor 1A (Rattus norvegicus, UniProt P19327).
T1 sequence (P19327 whole entry): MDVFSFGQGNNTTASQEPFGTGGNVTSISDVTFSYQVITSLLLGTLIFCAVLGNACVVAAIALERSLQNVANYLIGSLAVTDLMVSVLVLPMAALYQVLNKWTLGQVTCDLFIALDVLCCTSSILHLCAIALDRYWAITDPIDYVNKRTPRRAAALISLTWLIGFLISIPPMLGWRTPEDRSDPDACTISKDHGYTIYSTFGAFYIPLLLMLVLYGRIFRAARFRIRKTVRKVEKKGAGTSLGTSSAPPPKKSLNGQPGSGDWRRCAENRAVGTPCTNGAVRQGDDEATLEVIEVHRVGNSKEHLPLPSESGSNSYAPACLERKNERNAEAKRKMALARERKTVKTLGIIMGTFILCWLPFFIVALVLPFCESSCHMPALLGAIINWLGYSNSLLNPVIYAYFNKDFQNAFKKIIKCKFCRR
Description: Displacement of [3H]8OH-DPAT from 5HT1A in rat brain cerebral cortex. In kind it is tissue-based. The procedure, abridged: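 Rat cerebral cortex membranes (9 mg wet weight) in 50 mM Tris-HCl pH 7.7 with pargyline, CaCl2 and 0.1% ascorbic acid. Incubated 15 min at 37 °C with 1 nM [3H]-8-OH-DPAT and compound at 10^-10–10^-4 M. Nonspecific binding defined with serotonin. GF/B filtration and scintillation counting, in duplicate, with iterative curve fitting.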
(In general: Loss of bound radioactivity is the signal in a displacement assay; it reports binding, not function.)

Test [2] addresses T2, 5-hydroxytryptamine receptor 1A (Rattus norvegicus) (UniProt P19327).
T2 sequence (whole entry): T1 sequence (P19327 whole entry)
Description: Antagonist activity at postsynaptic 5HT1A receptor in rat brain cerebral cortex at 20 ug/ml. In kind it is functional, tissue-based. Particulars: filed as antagonist.

The subject of test [3] is Mus musculus. Description: Anxiolytic-like activity in Swiss albino mouse assessed as number of punished crossing at 30 mg/kg, ip after 60 mins by four-plate test (RVb = 3.8 +/- 0.2). In kind it is functional. Particulars: route intraperitoneal.
In test [4] the target is T2, 5-hydroxytryptamine receptor 1A (Rattus norvegicus). Description: Antagonist activity at presynaptic 5HT1A receptor in rat brain cerebral cortex at 20 ug/ml. The test is classed as functional, tissue-based. Particulars: filed as antagonist.
Test [5] has as its system Mus musculus. As to the kind of experiment: Anxiolytic-like activity in Swiss albino mouse assessed as number of punished crossing at 20 mg/kg, ip after 60 mins by four-plate test (RVb = 3.8 +/- 0.2). In kind it is functional. Particulars: route intraperitoneal.
The subject of test [6] is Mus musculus. As to the kind of experiment: Anxiolytic-like activity in Swiss albino mouse assessed as number of punished crossing at 10 mg/kg, ip after 60 mins by four-plate test (RVb = 3.8 +/- 0.2). In kind it is functional. Particulars: route intraperitoneal.
The target in test [7] is 5-hydroxytryptamine receptor 2A (Rattus norvegicus, UniProt P14842). Description: Displacement of [3H]ketanserin from 5HT2A in rat brain cerebral cortex. In kind it is tissue-based. The procedure, abridged:
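Rat cerebral cortex membranes in 50 mM Tris-HCl pH 7.7 were incubated 20 min at 37 °C with 0.6 nM [3H]-ketanserin and compound at 10^-10–10^-4 M. Mianserin served as displacer. Filtration through GF/B, scintillation counting, in duplicate, with iterative curve fitting.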

Test [8] has as its target 5-hydroxytryptamine receptor 2A (Rattus norvegicus) (UniProt P14842). Description: Antagonist activity at postsynaptic 5HT2A receptor in rat brain cerebral cortex at 20 ug/ml. The test is classed as functional, tissue-based. Particulars: filed as antagonist.
The next test concerns the target D(2) dopamine receptor (Rattus norvegicus, UniProt P61169). As to the kind of experiment: Displacement of [3H]spiperone from dopamine D2 receptor in rat brain striatum.
Test [9] addresses T2, 5-hydroxytryptamine receptor 1A (Rattus norvegicus). As to the kind of experiment: Agonist activity at presynaptic 5HT1A receptor in rat brain cerebral cortex at 20 ug/ml. In kind it is functional, tissue-based. Particulars: filed as agonist.
For test [10], the system named is Mus musculus. As to the kind of experiment: Antidepressant-like activity in Swiss mouse assessed as immobilization time at 5 mg/kg, ip after 30 mins by forced swim test (RVb = 181.4 +/- 4.9 s). The test is classed as functional. Particulars: route intraperitoneal.
Test [11] concerns Mus musculus. Description: Anxiolytic-like activity in Swiss albino mouse assessed as number of punished crossing at 5 mg/kg, ip after 30 mins by four-plate test (RVb = 3.8 +/- 0.2). Particulars: route intraperitoneal.
Test [12] relates to Mus musculus. Description: […] in Swiss albino mouse assessed as number of […] crossing of the light beam during 30 mins at 10 mg/kg, ip measured after 30 mins postdose […] (RVb = 249.2 +/- 21). Particulars: route intraperitoneal. The test is classed as functional.
Test [13] concerns Mus musculus. As to the kind of experiment: Anxiolytic-like activity in Swiss albino mouse assessed as number of punished crossing of the light beam during 6 mins at 10 mg/kg, ip measured after 30 mins postdose (RVb = 107.1 +/- 8.5). Particulars: route intraperitoneal.
Test [14] deals with Mus musculus. As to the kind of experiment: […] in Swiss albino mouse assessed as number of […] crossing of the light beam during 30 mins at 20 mg/kg, ip measured after 30 mins postdose […] (RVb = 249.2 +/- 21). In kind it is functional. Particulars: route intraperitoneal.
Test [15] deals with Mus musculus. As to the kind of experiment: Antidepressant-like activity in Swiss mouse assessed as immobilization time at 20 mg/kg, ip after 30 mins by forced swim test (RVb = 181.4 +/- 4.9 s). In kind it is functional. Particulars: route intraperitoneal.
For test [16], the target named is T2, 5-hydroxytryptamine receptor 1A (Rattus norvegicus). As to the kind of experiment: Agonist activity at postsynaptic 5HT1A receptor in rat brain cerebral cortex at 20 ug/ml. In kind it is functional, tissue-based.
In test [17] the test system is Mus musculus. As to the kind of experiment: Antidepressant-like activity in Swiss mouse assessed as immobilization time at 10 mg/kg, ip after 30 mins by forced swim test (RVb = 181.4 +/- 4.9 s). The test is classed as functional. Particulars: route intraperitoneal.
In test [18] the test system is Mus musculus. Description: […] in Swiss albino mouse assessed as number of […] crossing of the light beam during 6 mins at 20 mg/kg, ip measured after 30 mins postdose […] (RVb = 107.1 +/- 8.5). In kind it is functional. Particulars: route intraperitoneal.
The test system of test [19] is Mus musculus. As to the kind of experiment: Anxiolytic-like activity in Swiss albino mouse assessed as number of punished crossing at 30 mg/kg, ip after 60 mins by four-plate test (RVb = 4.2 +/- 0.4). The test is classed as functional. Particulars: route intraperitoneal.
The test system of test [20] is Mus musculus. As to the kind of experiment: Anxiolytic-like activity in Swiss albino mouse assessed as number of punished crossing at 10 mg/kg, ip after 60 mins by four-plate test (RVb = 4.2 +/- 0.4). In kind it is functional. Particulars: route intraperitoneal.
Test [21] relates to Mus musculus. As to the kind of experiment: Anxiolytic-like activity in Swiss albino mouse assessed as number of punished crossing at 20 mg/kg, ip after 60 mins by four-plate test (RVb = 4.2 +/- 0.4). Particulars: route intraperitoneal. The test is classed as functional.
The nature of test [22]: Agonist activity at presynaptic 5HT1A receptor in brain cerebral cortex at 20 ug/ml.
Test [23] relates to Mus musculus. As to the kind of experiment: Antidepressant-like activity in Swiss mouse assessed as immobilization time at 20 mg/kg, ip after 30 mins by forced swim test (RVb = 167.1 +/- 6.7 s). In kind it is functional. Particulars: route intraperitoneal.
The test system of test [24] is Mus musculus. Description: […] in Swiss albino mouse assessed as number of […] crossing of the light beam at 20 mg/kg, ip measured after 30 mins postdose […] (RVb = 94.8 +/- 4.1). Particulars: route intraperitoneal.
In test [25] the test system is Mus musculus. As to the kind of experiment: […] in Swiss albino mouse assessed as number of […] crossing of the light beam during 30 mins at 20 mg/kg, ip measured after 30 mins postdose […] (RVb = 210.7 +/- 17.7). The test is classed as functional. Particulars: route intraperitoneal.
The test system of test [26] is Mus musculus. Description: […] in Swiss albino mouse assessed as number of […] crossing of the light beam during 30 mins at 10 mg/kg, ip measured after 30 mins postdose […] (RVb = 210.7 +/- 17.7). In kind it is functional. Particulars: route intraperitoneal.
For test [27], the system named is Mus musculus. Description: […] in Swiss albino mouse assessed as number of […] crossing of the light beam during 6 mins at 10 mg/kg, ip measured after 30 mins postdose […] (RVb = 94.8 +/- 4.1). Particulars: route intraperitoneal. The test is classed as functional.
The test system of test [28] is Mus musculus. Description: Antidepressant-like activity in Swiss mouse assessed as immobilization time at 10 mg/kg, ip after 30 mins by forced swim test (RVb = 167.1 +/- 6.7 s). The test is classed as functional. Particulars: route intraperitoneal.

Chain of D(2) dopamine receptor (P61169 whole entry): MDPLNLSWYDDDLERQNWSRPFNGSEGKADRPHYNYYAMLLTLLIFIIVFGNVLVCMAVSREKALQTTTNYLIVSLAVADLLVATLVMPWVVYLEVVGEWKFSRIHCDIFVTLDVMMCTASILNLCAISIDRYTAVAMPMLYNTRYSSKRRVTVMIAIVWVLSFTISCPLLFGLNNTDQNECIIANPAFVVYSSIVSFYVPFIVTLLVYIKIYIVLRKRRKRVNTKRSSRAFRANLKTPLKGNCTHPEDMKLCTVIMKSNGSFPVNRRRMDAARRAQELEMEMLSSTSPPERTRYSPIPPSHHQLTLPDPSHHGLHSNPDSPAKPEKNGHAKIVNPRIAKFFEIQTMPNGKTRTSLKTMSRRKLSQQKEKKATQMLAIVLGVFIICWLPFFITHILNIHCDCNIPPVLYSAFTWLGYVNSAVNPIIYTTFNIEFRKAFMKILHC
Chain of 5-hydroxytryptamine receptor 2A (Rattus norvegicus) (P14842 whole entry): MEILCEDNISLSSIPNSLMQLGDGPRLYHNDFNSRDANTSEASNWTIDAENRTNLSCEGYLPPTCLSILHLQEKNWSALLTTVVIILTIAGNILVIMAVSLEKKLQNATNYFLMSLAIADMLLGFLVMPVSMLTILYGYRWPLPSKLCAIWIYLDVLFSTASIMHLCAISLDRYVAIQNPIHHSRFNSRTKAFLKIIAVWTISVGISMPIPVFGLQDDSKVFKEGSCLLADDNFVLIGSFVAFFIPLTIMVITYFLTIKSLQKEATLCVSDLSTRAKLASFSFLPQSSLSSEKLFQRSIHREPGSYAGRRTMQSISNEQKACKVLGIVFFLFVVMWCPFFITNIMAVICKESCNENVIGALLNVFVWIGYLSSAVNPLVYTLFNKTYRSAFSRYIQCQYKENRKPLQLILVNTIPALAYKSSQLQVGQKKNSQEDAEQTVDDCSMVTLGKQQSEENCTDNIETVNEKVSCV
Chain of 5-hydroxytryptamine receptor 2A (P14842 whole entry): as above

Regarding `O=C1NC(c2ccccc2)(C2CC2)C(=O)N1CCCN1CCN(c2cccc(Cl)c2)CC1` (racemic), the Ki is 13 nM in test [1] and 78 nM in test [7]. The Activity result is “Antagonist” in [2]; 3.7 in the test with Mus musculus [3]; “Antagonist” in test [4]; 3.9 in the test on Mus musculus [5]; 3.8 with Mus musculus [6].
As to `O=C1NC2(CCc3ccccc32)C(=O)N1CCCN1CCN(c2ccccc2)CC1` (racemic), the results for the inhibition constant (Ki) (in test [1]; on D(2) dopamine receptor; in [7]) were 98 nM, 15600 nM and 30 nM, respectively. Also, the Activity entry in test [8] is “Antagonist”.
For the molecule `COc1ccccc1N1CCN(CCCN2C(=O)NC3(CCc4ccccc43)C2=O)CC1` (racemic), the Ki in test [1] is 49 nM; in [7], 653 nM. For the same molecule, the Activity entry is “Antagonist” in [2] and “Agonist” in test [9].
On to `O=C1NC2(CCCc3ccccc32)C(=O)N1CCCN1CCN(c2cccc(Cl)c2)CC1` (racemic), for which the Ki amounted to 350 nM in test [1], 1800 nM at D(2) dopamine receptor and 35 nM in test [7]. In test [8], the Activity result is “Antagonist”.
On to `CC1(c2ccccc2)NC(=O)N(CCCN2CCN(c3ccccc3)CC2)C1=O` (racemic), for which the values for the Ki in test [1] and in [7] were 457 nM and 69 nM, respectively.
As to `O=C1NC2(CCCc3ccccc32)C(=O)N1CCCN1CCN(c2ccccc2)CC1` (racemic), the Ki is 88 nM in test [1], 675 nM on D(2) dopamine receptor and 25 nM in test [7]. In addition, the Activity entry in test [8] was “Antagonist”.
Regarding `COc1ccccc1N1CCN(CCCN2C(=O)NC3(CCCc4ccccc43)C2=O)CC1` (racemic), the Ki in [1] was found to be 23 nM; in test [7] it was 284 nM. Also, the Time with Mus musculus [10] came to 161.2 s; with Mus musculus [15], 103.1 s; with Mus musculus [17] it was 121.4 s. The Activity in the test with Mus musculus [11] was 3.9; in the test with Mus musculus [12] it was 212.9; in the test with Mus musculus [13], 110; in [9], “Agonist”; in the test with Mus musculus [14] it was 225.3; in test [16] (filed as agonist), “Agonist”. Further, the Activity is recorded as 111.6 with Mus musculus [18], 4.4 in the test with Mus musculus [5] and 5.9 in the test with Mus musculus [6].
For `COc1ccccc1N1CCN(CCCN2C(=O)NC(C)(c3ccccc3)C2=O)CC1` (racemic), the Ki was 47 nM in [1] and 730 nM in test [7]. Besides, in test [9], the Activity entry was “Agonist”. Further, in test [16], the result was inactive.
Take `O=C1NC2(CCc3ccccc32)C(=O)N1CCCN1CCN(c2cccc(Cl)c2)CC1` (racemic): the inhibition constant Ki came out at 38 nM in test [1], 6200 nM at D(2) dopamine receptor and 53 nM in test [7]. Moreover, the Activity entry in [2] is “Antagonist”; in [9], “Agonist”; in [8], “Antagonist”; in the test with Mus musculus [19] it was 4.2; in the test with Mus musculus [20], 4; with Mus musculus [21], 4.2.
`CC1(c2ccccc2)NC(=O)N(CCCN2CCN(c3cccc(Cl)c3)CC2)C1=O` (racemic): the inhibition constant Ki was found to be 29 nM in test [1], 3900 nM at D(2) dopamine receptor and 312 nM in test [7]. In addition, the Activity entry in test [2] is “Antagonist”. Moreover, the outcome in test [22] was inactive.
Consider `O=C1NC(c2ccccc2)(C2CC2)C(=O)N1CCCN1CCN(c2ccccc2)CC1` (racemic), for which the Ki in test [1] worked out at 67 nM; in test [7], 100 nM. Also, the outcome in [22] and in test [16] was inactive.
With `COc1ccccc1N1CCN(CCCN2C(=O)NC(c3ccccc3)(C3CC3)C2=O)CC1` (racemic), the Ki in test [1] was determined as 11 nM; in test [7] it was 710 nM. In addition, the Activity entry in [9] is “Agonist”. Besides, the result in [16] was inactive.
With `CN(C)CCCN1c2ccccc2CCc2ccccc21` [IMIPRAMINE], the Time with Mus musculus [23] came out at 107.8 s; in the test with Mus musculus [28], 149.1 s. For the same molecule, the Activity in the test on Mus musculus [24] is given as 89.1; in the test on Mus musculus [25], 141.6; in the test with Mus musculus [26], 208.7; in the test on Mus musculus [27], 94.4.
